Article PMC7382256 (Proceedings of the National Academy of Sciences of the …, 2020)

Tests used:
Format in all cases: binding
CSP32 = CSP32 (Caulobacter vibrioides, UniProt A0A0H3CCM2, DEL161/K168R)
CSP18 = CSP18 (Caulobacter vibrioides, UniProt A0A0H3CCM2, K168R/Y163A)
CSP19 = CSP19 (Caulobacter vibrioides, UniProt A0A0H3CCM2, K164A/K168R)
CSP25 = CSP25 (Caulobacter vibrioides, UniProt A0A0H3CCM2, K168R/K170A)
CSP23 = CSP23 (Caulobacter vibrioides, UniProt A0A0H3CCM2, K168A)
CSP9 = CSP9 (Caulobacter vibrioides, UniProt A0A0H3CCM2, D154A/K168R)
CSP6 = CSP6 (Caulobacter vibrioides, UniProt A0A0H3CCM2, K168R)
CSP13 = CSP13 (Caulobacter vibrioides, UniProt A0A0H3CCM2, F158A/K168R)
CSP11 = CSP11 (Caulobacter vibrioides, UniProt A0A0H3CCM2, K168R/R156A)
CSP10 = CSP10 (Caulobacter vibrioides, UniProt A0A0H3CCM2, K168R/R155A)
CSP22 = CSP22 (Caulobacter vibrioides, UniProt A0A0H3CCM2, K168R/R167A)
CSP31 = CSP31 (Caulobacter vibrioides, UniProt A0A0H3CCM2, DEL160/K168R)
CSP29 = CSP29 (Caulobacter vibrioides, UniProt A0A0H3CCM2, DEL158/K168R)
CSP21 = CSP21 (Caulobacter vibrioides, UniProt A0A0H3CCM2, K168R/P166A)
CSP12 = CSP12 (Caulobacter vibrioides, UniProt A0A0H3CCM2, K168R/R157A)
CSP27 = CSP27 (Caulobacter vibrioides, UniProt A0A0H3CCM2, D172A/K168R)
CSP4 = CSP4 (Caulobacter vibrioides, UniProt A0A0H3CCM2, K168R)
CSP30 = CSP30 (Caulobacter vibrioides, UniProt A0A0H3CCM2, DEL159/K168R)
CSP15 = CSP15 (Caulobacter vibrioides, UniProt A0A0H3CCM2, K168R/S160A)
H6-MBP-CSP2 = H6-MBP-CSP2 (Caulobacter vibrioides, UniProt A0A0H3CCM2, K168R)
H6-MBP-CSP2, sequence (A0A0H3CCM2 140-174 K168R): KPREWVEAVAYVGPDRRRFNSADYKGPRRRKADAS

CSP20 = CSP20 (Caulobacter vibrioides, UniProt A0A0H3CCM2, G165A/K168R)
CSP28 = CSP28 (Caulobacter vibrioides, UniProt A0A0H3CCM2, DEL157/K168R)
CSP17 = CSP17 (Caulobacter vibrioides, UniProt A0A0H3CCM2, D162A/K168R)
CSP14 = CSP14 (Caulobacter vibrioides, UniProt A0A0H3CCM2, K168R/N159A)
CSP3 = CSP3 (Caulobacter vibrioides, UniProt A0A0H3CCM2, K168R)
CSP3, sequence (A0A0H3CCM2 144-172 K168R): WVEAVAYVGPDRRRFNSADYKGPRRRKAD

CSP26 = CSP26 (Caulobacter vibrioides, UniProt A0A0H3CCM2, A171L/K168R)
CSP7 = CSP7 (Caulobacter vibrioides, UniProt A0A0H3CCM2, K168R)
CSP2 = CSP2 (Caulobacter vibrioides, UniProt A0A0H3CCM2, K168R)
CSP2, sequence (A0A0H3CCM2 140-174 K168R): as the sequence (A0A0H3CCM2 140-174 K168R) above

CSP16 = CSP16 (Caulobacter vibrioides, UniProt A0A0H3CCM2, A161L/K168R)
CSP1 = CSP1 (Caulobacter vibrioides, UniProt A0A0H3CCM2)
CSP1, sequence (A0A0H3CCM2 140-174): as the sequence (A0A0H3CCM2 140-174 K168R) above, with R29K counted along it
In short: (§1)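 Peptide or protein, c-di-GMP and buffer were degassed for 15 min; runs at 15 °C. Format 1: cell held about 10 µM peptide/protein and syringe about 200 µM c-di-GMP, 30 injections at 250-s spacing. Format 2 (reverse): cell held about 20 µM c-di-GMP and syringe about 100 µM peptide/protein, 18 injections at 120-s spacing. Concentrations were set by absorbance at 1-cm path.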

c-di-GMP [1] = experiment: Microscale thermophoresis; conditions: N-terminally FITC-labeled CSP4
In short: (§2)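 Binding of nucleotides to an N-terminally FITC-labelled, C-terminally amidated synthetic peptide (≥70% purity, dissolved in ultrapure water, concentration by spectrophotometry). Measured by microscale thermophoresis in standard-treated capillaries with blue-channel fluorescence, 30 s infrared heating at 50% of maximum laser power, then 5 s cooling. Buffer: 50 mM Tris·HCl pH 8.0, 100 mM NaCl, 0.1% polysorbate 20.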

GMP = experiment: Microscale thermophoresis; conditions: N-terminally FITC-labeled CSP4
In short: as §2

GTP = experiment: Microscale thermophoresis; conditions: N-terminally FITC-labeled CSP4
In short: as §2

2′3′-cGAMP = experiment: Microscale thermophoresis; conditions: N-terminally FITC-labeled CSP4
In short: as §2

3′3′-cGAMP = experiment: Microscale thermophoresis; conditions: N-terminally FITC-labeled CSP4
In short: as §2

3′3′-c-di-AMP = experiment: Microscale thermophoresis; conditions: N-terminally FITC-labeled CSP4
In short: as §2

pGpG = experiment: Microscale thermophoresis; conditions: N-terminally FITC-labeled CSP4
In short: as §2

c-di-GMP [2] = experiment: Isothermal titration calorimetry; conditions: ITC, 50 mM Tris·HCl pH 8.0, 100 mM NaCl, 15 °C; one-site model
In short: as §1

Molecule: Nc1nc2c(ncn2[C@@H]2O[C@@H]3CO[P@](=O)(O)O[C@H]4[C@@H](O)[C@H](n5cnc6c(=O)[nH]c(N)nc65)O[C@@H]4CO[P@](=O)(O)O[C@H]3[C@H]2O)c(=O)[nH]1 [c-di-GMP, cyclic diguanylate (3'3'-c-di-GMP)]
- Kd (CSP32): 338 nM
- Kd (CSP18): 4370 nM
- Kd (CSP19): 261 nM
- Kd (CSP25): 273 nM
- Kd (CSP23): 4800 nM
- Kd (CSP9): 1750 nM
- Kd (CSP6): 1410 nM
- Kd (CSP13): 140 nM
- Kd (CSP11): 1510 nM
- Kd (CSP10): 1470 nM
- Kd (CSP22): 1830 nM
- Kd (CSP31): 439 nM
- Kd (CSP29): 1270 nM
- Kd (CSP21): 346 nM
- Kd (CSP12): 782 nM
- Kd (CSP27): 1720 nM
- Kd (CSP4): 177 nM
- Kd (CSP30): 1250 nM
- Kd (CSP15): 209 nM
- Kd (H6-MBP-CSP2): 125 nM
- Kd (CSP20): 7660 nM
- Kd (CSP28): 1040 nM
- Kd (CSP17): 145 nM
- Kd (CSP14): 221 nM
- Kd (CSP3): 154 nM
- Kd (CSP26): 251 nM
- Kd (CSP7): 1710 nM
- Kd (CSP2): 19 nM
- Kd (CSP16): 102 nM
- Kd (CSP1): 108 nM

Molecule: Ac-DRRRFNSADYKGPRRRKAD-NH2 [CSP4]
- binding of c-di-GMP (MST) (c-di-GMP [1]): only c-di-GMP binding to CSP4 was observed
- binding of GMP (MST) (GMP): none of the related nucleotides or CDNs was able to bind
- binding of GTP (MST) (GTP): none of the related nucleotides or CDNs was able to bind
- binding of 2′3′-cGAMP (MST) (2′3′-cGAMP): none of the related nucleotides or CDNs was able to bind
- binding of 3′3′-cGAMP (MST) (3′3′-cGAMP): none of the related nucleotides or CDNs was able to bind
- binding of 3′3′-c-di-AMP (MST) (3′3′-c-di-AMP): none of the related nucleotides or CDNs was able to bind
- binding of pGpG (MST) (pGpG): none of the related nucleotides or CDNs was able to bind

Molecule: DRRRFNSADYKGPRRR [CSP8]
- Kd to c-di-GMP (c-di-GMP [2]): No binding

Molecule: RRRFNSADYKGPRRR [CSP5]
- Kd to c-di-GMP (c-di-GMP [2]): No binding
